# Laboratory results from ChEMBL document CHEMBL1777764, “Synthesis and evaluation of 1-(1H-indol-3-yl)ethanamine derivatives as new antibacterial agents” (Bioorg Med Chem, 2011).
# Experiments:
# Staphylococcus aureus [1] = experiment: Antibacterial activity against Staphylococcus aureus ATCC 25923 after 18 hrs by broth microdilution method; assay type: functional; settings: ATCC 25923, 18 h
# Method in brief: (§1)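 MIC by broth microdilution per ISO 20776-1:2006 and CLSI M07-A8. Inoculum 10^6 cfu/ml in Mueller-Hinton broth with compound serially diluted, final concentrations 2 to 128 ug/ml, duplicate rows, no-drug growth control. Incubation 18 h at 37 °C. MIC taken as lowest concentration giving complete inhibition of visible growth. Each compound tested at least twice.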
# HCT-116 [2] = experiment: Cytotoxicity against human HCT116 cells at 1 uM; assay type: cell-based; settings: hct-116, 1 µM
# Staphylococcus aureus [3] = experiment: Antibacterial activity against Staphylococcus aureus ATCC 29213 after 18 hrs by broth microdilution method; assay type: functional; settings: ATCC 29213, 18 h; method in brief: as §1
# Staphylococcus aureus [4] = experiment: Antibacterial activity against Staphylococcus aureus CIP 65.6 after 18 hrs by broth microdilution method; assay type: functional; settings: CIP 65.6, 18 h; method in brief: as §1
# KB [5] = experiment: Cytotoxicity against human KB cells at 10 uM; assay type: cell-based
# Staphylococcus aureus [6] = experiment: Antibacterial activity against Staphylococcus aureus ATCC 9144 after 18 hrs by broth microdilution method; assay type: functional; settings: ATCC 9144, 18 h; method in brief: as §1
# Staphylococcus aureus [7] = experiment: Antibacterial activity against Staphylococcus aureus ATCC 6538 after 18 hrs by broth microdilution method; assay type: functional; settings: ATCC 6538, 18 h; method in brief: as §1
# KB [8] = experiment: Cytotoxicity against human KB cells at 1 uM; assay type: cell-based
# [9] = test system: Staphylococcus epidermidis; experiment: Antibacterial activity against Staphylococcus epidermidis ATCC 12228 after 18 hrs by broth microdilution method; assay type: functional; settings: ATCC 12228, 18 h; method in brief: as §1
# MRC5 [10] = experiment: Cytotoxicity against human MRC5 cells at 10 uM; assay type: cell-based; settings: mrc5, 10 µM
# Staphylococcus aureus [11] = experiment: Antibacterial activity against Staphylococcus aureus CIP 103428 after 18 hrs by broth microdilution method; assay type: functional; settings: CIP 103428, 18 h; method in brief: as §1
# [12] = test system: Staphylococcus epidermidis; experiment: Antibacterial activity against Staphylococcus epidermidis CIP 103627 after 18 hrs by broth microdilution method; assay type: functional; settings: CIP 103627, 18 h; method in brief: as §1
# [13] = test system: Staphylococcus epidermidis; experiment: Antibacterial activity against Staphylococcus epidermidis CIP 81.55 after 18 hrs by broth microdilution method; assay type: functional; settings: CIP 81.55, 18 h; method in brief: as §1
# MRC5 [14] = experiment: Cytotoxicity against human MRC5 cells at 1 uM; assay type: cell-based; settings: mrc5, 1 µM
# HCT-116 [15] = experiment: Cytotoxicity against human HCT116 cells at 10 uM; assay type: cell-based; settings: hct-116, 10 µM
# Streptococcus pneumoniae [16] = experiment: Antibacterial activity against Streptococcus pneumoniae ATCC 49619 after 18 hrs by broth microdilution method; assay type: functional; settings: ATCC 49619, 18 h
# Method in brief: (§2)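 MIC by broth microdilution per ISO 20776-1:2006 and CLSI M07-A8. Inoculum 10^6 cfu/ml in Mueller-Hinton broth […]. Compound serially diluted, final 2 to 128 ug/ml, duplicate rows, no-drug growth control. Read after 18 h at 37 °C as lowest concentration fully inhibiting visible growth. At least two experiments.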
# Staphylococcus aureus [17] = experiment: Antibacterial activity against vancomycin intermediate Staphylococcus aureus […] after 18 hrs by broth microdilution method; assay type: functional
# Method in brief: (§3)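 Broth microdilution following ISO 20776-1:2006 and CLSI M07-A8, in Mueller-Hinton broth. Inoculum was 10^6 cfu/ml, with compound serial dilutions spanning 2 to 128 ug/ml and a compound-free growth control well. Plates were incubated 18 h at 37 °C. MIC was the lowest concentration giving complete inhibition of visible growth. Each compound was tested at least twice.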
# Staphylococcus aureus [18] = experiment: Antibacterial activity against methicillin-resistant Staphylococcus aureus CIP 65.25 after 18 hrs by broth microdilution method; assay type: functional; settings: CIP 65.25, 18 h; method in brief: as §3
# Staphylococcus aureus [19] = experiment: Antibacterial activity against methicillin-resistant Staphylococcus aureus ATCC 33592 after 18 hrs by broth microdilution method; assay type: functional; settings: ATCC 33592, 18 h; method in brief: as §3
# Streptococcus pneumoniae [20] = experiment: Antibacterial activity against Streptococcus pneumoniae ATCC 6303 after 18 hrs by broth microdilution method; assay type: functional; settings: ATCC 6303, 18 h; method in brief: as §2
SMILES,MIC (Staphylococcus aureus [1]) [µg/mL],Activity (HCT-116 [2]),MIC (Staphylococcus aureus [3]) [µg/mL],MIC (Staphylococcus aureus [4]) [µg/mL],Activity (KB [5]),MIC (Staphylococcus aureus [6]) [µg/mL],MIC (Staphylococcus aureus [7]) [µg/mL],Activity (KB [8]),MIC [9] [µg/mL],Activity (MRC5 [10]),MIC (Staphylococcus aureus [11]) [µg/mL],MIC [12] [µg/mL],MIC [13] [µg/mL],Activity (MRC5 [14]),Activity (HCT-116 [15]),MIC (Streptococcus pneumoniae [16]) [µg/mL],MIC (Staphylococcus aureus [17]) [µg/mL],MIC (Staphylococcus aureus [18]) [µg/mL],MIC (Staphylococcus aureus [19]) [µg/mL],MIC (Streptococcus pneumoniae [20]) [µg/mL]
CC(C)CC(NO)c1c[nH]c2ccc(I)cc12 (configuration not stated),32,Non-toxic,32,32,Non-toxic,32,32,Non-toxic,16,Non-toxic,32,16,16,Non-toxic,Non-toxic,,,,,
CC(NO)c1c[nH]c2ccc(I)cc12 (configuration not stated),64,Non-toxic,64,64,Non-toxic,64,64,Non-toxic,32,Non-toxic,64,32,32,Non-toxic,Non-toxic,,,,,
CC(C)CC(NO)c1c[nH]c2ccccc12 (configuration not stated),64,Non-toxic,64,64,Non-toxic,64,64,Non-toxic,32,Non-toxic,64,32,32,Non-toxic,Non-toxic,,,,,
CC(C)(C)OC(=O)NCC(c1c[nH]c2cc(Br)ccc12)N(O)Cc1ccccc1 (configuration not stated),8,Non-toxic,8,8,Non-toxic,8,8,Non-toxic,16,Non-toxic,8,16,16,Non-toxic,Non-toxic,> 128,16,16,16,> 128
CC(NO)c1c[nH]c2ccc(Cl)cc12 (configuration not stated),32,Non-toxic,32,32,Non-toxic,32,32,Non-toxic,16,Non-toxic,32,16,16,Non-toxic,Non-toxic,,,,,
CC(C)(C)OC(=O)NCC(c1c[nH]c2ccc(I)cc12)N(O)Cc1ccccc1 (configuration not stated),8,Non-toxic,8,8,,8,8,Non-toxic,8,,8,8,8,Non-toxic,,64,8,8,8,64
CC(C)CC(NO)c1c[nH]c2ccc(Br)cc12 (configuration not stated),32,Non-toxic,32,32,Non-toxic,32,32,Non-toxic,16,Non-toxic,32,16,16,Non-toxic,Non-toxic,,,,,
